Compound activity: PubChem BioAssay, several laboratories
bCat nuc transl = modulators of beta-catenin nuclear translocation; HeLa beta-catenin nuclear translocation, immunofluorescence imaging; nuclear translocation activity, % at 5 µM; 0.3% of 190,000 active;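 active = nuclear translocation activity above 50% at 5 µM, with a well cell count of 50 or more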;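 also: per-cell ratio of nuclear to cytoplasmic median beta-catenin stain intensity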
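Read-out: Nuclear/cytoplasmic beta-catenin signal ratio, % activation | Assay system: Human HeLa cell line | Times: 24 h compound exposure at 37°C, 5% CO2 | Signal: Fluorescence imaging of beta-catenin antibody stain plus DAPI | Dosing: 5 µM primary, 0.02–20 µM confirmation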
Insulin prom up = MIN6 insulin promoter up-regulation; MIN6 insulin promoter-GFP reporter, high-content imaging; stronger effect = higher value; 0.3% of 190,000 active; AID 1625; z-score at 5 µM;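 active = z-score above 3 at 5 µM with at least 500 cells counted in the well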
MT stabilize HCS = microtubule stabilizers in HeLa cells. % tubulin-high responders, % at 10 µM. 0.83% of 200,000 active. HeLa tubulin immunostaining HCS, 24 h; share of cells brighter than vehicle mean+2SD;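 active = plate Z-score above 3 for both tubulin-high and condensed-nucleus cell shares, with cell loss under 80%, at 10 µM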;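 also: anti alpha tubulin signal scored within the nucleus-defined area of each cell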
Wee1 degr inh = inhibitors of human Wee1 degradation | 1.2% of 220,000 active | reporter increase, % at 5 µM | P30291 | HeLa Luc-Wee1K328M stability, luciferase luminescence; 100% = proteasome inhibitor MG132 effect;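 active = activation above the mean of all tested compounds plus 3 SD, set per screening run, cut at about 8.8% in these data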;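 also: cells exposed to compound for 20 h before luminescence read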
Target sequence (P30291 whole entry K328M): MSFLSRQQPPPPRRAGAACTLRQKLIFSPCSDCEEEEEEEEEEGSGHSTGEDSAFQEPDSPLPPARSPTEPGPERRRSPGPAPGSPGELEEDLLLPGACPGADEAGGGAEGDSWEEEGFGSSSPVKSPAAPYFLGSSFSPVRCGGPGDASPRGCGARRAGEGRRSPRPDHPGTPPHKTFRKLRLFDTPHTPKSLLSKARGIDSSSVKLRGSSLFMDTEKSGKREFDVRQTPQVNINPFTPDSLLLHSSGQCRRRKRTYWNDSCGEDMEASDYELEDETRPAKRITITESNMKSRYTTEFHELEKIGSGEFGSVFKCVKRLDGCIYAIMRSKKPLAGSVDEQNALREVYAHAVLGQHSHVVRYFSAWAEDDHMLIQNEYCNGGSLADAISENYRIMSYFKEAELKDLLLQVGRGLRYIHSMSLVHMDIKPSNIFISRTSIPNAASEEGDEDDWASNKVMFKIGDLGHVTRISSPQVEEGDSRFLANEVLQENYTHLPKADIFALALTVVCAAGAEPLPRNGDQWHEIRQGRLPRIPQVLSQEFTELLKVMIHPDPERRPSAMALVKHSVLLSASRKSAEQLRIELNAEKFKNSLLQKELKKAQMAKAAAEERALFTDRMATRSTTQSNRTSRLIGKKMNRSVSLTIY
Autophagy mod = autophagy modulation, high-content screen; MEF GFP-LC3 puncta imaging; test concentration mostly 10 µM; calls only at 10 µM (by protocol); 0.98% of 190,000 active; AID 463193;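 active = percentage of spot-positive cells more than 3 SD above its plate mean, without a fluorescence outlier flag or 80% toxicity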
Wee1 degr conf = human Wee1 degradation inhibition, confirmation; shares compounds with Wee1 degr inh; HeLa Luc-Wee1K328M degradation, luminescence; vehicle 0%, proteasome-blocked wells 100%; activation, % at 5 µM; 4% of 1,100 active; in the data active = activation above about 8.9%
Hits are given with their value; . = inactive; ? = inconclusive; / = no result shown; + = active, no number. An excerpt weighted towards active compounds, which were near 2.9% of everything screened.

SMILES	bCat nuc transl	Insulin prom up	MT stabilize HCS	Wee1 degr inh	Autophagy mod	Wee1 degr conf
Cc1ccccc1-n1c(Cn2c(=O)sc3ccccc32)nnc1SCC(=O)NCC1CCCO1 (stereo not given)	/	.	.	.	.	/
O=C(Nc1cccc(F)c1)N1CCCC(CNS(=O)(=O)Cc2ccccc2)C1 (stereo not given)	.	.	.	.	.	/
COc1cc([N+](=O)[O-])cc2sc(NC(=O)c3c(F)cccc3F)nc12	.	.	.	.	.	/
O=C(O)c1ccc(CSc2nnc(COc3ccccc3)o2)cc1	.	/	.	14	.	.
CSc1ccc(-c2nc(O)c3cnccn23)cc1	.	.	.	.	.	/
COc1cccc(CNCc2cccnc2)c1OCc1ccccc1	.	.	.	13	.	.
CC1CC(C)(C)Nc2ccc(OC(=O)c3ccco3)cc21 (stereo not given)	.	.	.	.	.	/
FC(F)(F)c1cc(-c2cccs2)nc2nc(N3CCOCC3)sc12	.	.	.	12	.	.
O=C(O)c1ccc(/C=N/NC(=O)c2cc(-c3cccs3)nc3ccccc23)cc1	.	.	.	.	.	/
NC(=O)Nc1ccc(C(=O)OCC(=O)Nc2ccc(Cl)cn2)cc1	.	.	/	.	/	/
O=C1C=CC(O)(c2cc(=O)c3c(O)cc(O)cc3o2)C=C1	.	?	.	41	.	69
O=C(Nc1ccc(N2CCCCC2)cc1)c1ccc(F)cc1	/	.	.	11	.	.
Cc1ccc(C(=O)NC2CC(C)(C)NC(C)(C)C2)cc1C	.	.	.	12	.	.
CCOc1ccccc1NC(=O)Nc1cnccn1	.	.	.	17	.	.
O=C(CSc1nnc(NC(=O)C2CC2)s1)Nc1ccc(F)cc1	.	.	.	.	.	/
CCOC(=O)c1ccc(-n2c(N)c(C(=O)NCC3CCCO3)sc2=S)cc1 (stereo not given)	.	.	.	.	.	/
COc1ccccc1-c1ccc(SCc2ccccc2F)nn1	.	.	.	13	.	14
Cc1c2c(n3c(nc4ccccc43)c1C#N)N(CCN(C)C)CC2	.	.	.	.	.	/
N#Cc1ccccc1OCC(=O)NC(=O)NCc1ccccc1	.	.	.	15	.	.
COc1cc(/C=C(/C#N)C(=O)Nc2ccccc2)ccc1OCc1ccc(C(=O)O)cc1	.	/	.	.	.	/
CCOC(=O)N1CCC(NC(=O)c2cc(C(=O)Nc3ccc(S(=O)(=O)N4CCOCC4)cc3)ccc2CO)CC1	.	.	.	.	.	/
COc1ccc(CC(=O)NC(C)C2COc3ccccc3O2)cc1OC (stereo not given)	.	.	.	.	.	/
COc1ccccc1-c1nnc(Nc2nc3c(OC)cccc3s2)o1	.	/	.	14.8	.	.
COC(=O)c1sccc1NC(=O)C1C2C=CC(C2)C1C(=O)O (stereo not given)	.	/	.	.	.	/
Cn1c2c(c(=O)n(C)c1=O)C(CC(=O)Nc1ccc(F)cc1)C(=O)N2 (stereo not given)	.	/	.	11	.	.
SMILES	bCat nuc transl	Insulin prom up	MT stabilize HCS	Wee1 degr inh	Autophagy mod	Wee1 degr conf
CCOc1ccccc1NC(=O)Nc1cccc(C(C)=O)c1	/	.	.	15	.	.
Cc1cc(NC(=O)CSc2nnc(C3COc4ccccc4O3)n2C)no1 (stereo not given)	.	.	.	22	.	.
COc1ccc(/C=N/NC(=O)c2cccnc2)cc1COc1ccc(NC(C)=O)cc1	.	.	/	.	/	/
O=C(CN1CCC(n2nnc3cc(C(F)(F)F)ccc32)CC1)Nc1ccc2c(c1)OCCO2	.	.	.	15.1	.	.
O=C(Nc1cccc(Cl)c1)Nc1ccc(Br)cc1F	/	.	.	13	.	.
CCOC(=O)N1CCN(CC(O)COCCC23CC4CC(CC(C4)C2)C3)CC1 (stereo not given)	/	.	.	.	.	/
CC(=O)Nc1ccc(C(=O)NCC(=O)OCc2c(F)cccc2Cl)cc1	.	.	.	.	.	/
N#Cc1cc2c(=O)n3ccccc3nc2n(-c2ccccc2Cl)c1=O	.	.	.	.	.	/
O=C(NCC(c1ccco1)N1CCCC1)c1ccccc1F (stereo not given)	.	.	.	.	.	/
CCCCC(=O)Nc1sc2c(c1C(=O)OCC)CCC(C=O)=C2Cl	.	.	.	.	.	/
CCOC(=O)Nc1sc2c(c1C#N)CCCC2	/	.	.	.	.	/
O=[N+]([O-])c1ccccc1CSc1nc2ccccc2o1	/	.	.	44	.	.
CC(C)(C)OC(=O)NCCNC(=O)c1cccs1	.	.	/	.	/	/
c1ccc(C2=Nc3cccnc3C(c3ccccc3)=NN2)cc1	.	.	.	.	.	/
Cn1cc(Br)c(C(=O)NC2C3CC4CC(C3)CC2C4)n1 (stereo not given)	.	.	.	12	.	.
Cc1ccc2nc(NC(=O)COC(=O)c3ccco3)sc2c1	.	.	.	11	.	.
CCOc1ccc(Cc2noc3c2C(=O)CCC3)cc1OCC	.	.	.	17	.	.
CC(=O)Nc1nc(C)c(CCC2OCCO2)c(=O)[nH]1	.	.	/	11	/	.
Cc1ccc(S(=O)(=O)N2CCN(C)CC2)c(C)c1	.	.	.	.	.	/
CN(C)c1ccc(P(=O)(OC2CCCCC2)C(O)c2cccnc2)cc1 (stereo not given)	.	.	.	12	.	.
C(=N\Nc1nc2ccccc2s1)/c1ccccn1	.	.	/	.	/	/
COc1ccccc1OCC(=O)Nc1ccc(N2CCCCC2)cc1	.	.	.	11	.	.
Cc1nc2ccccc2n1CCN1CCOCC1	.	.	.	12	.	.
COc1ccccc1-c1c(-c2ccc(OCC(=O)NN)cc2O)n[nH]c1C(F)(F)F	.	.	.	.	.	/
CCOC(=O)N1CCN(C(=O)CSc2nc3ccccc3c(=O)n2-c2ccccc2)CC1	.	/	.	11	.	.
SMILES	bCat nuc transl	Insulin prom up	MT stabilize HCS	Wee1 degr inh	Autophagy mod	Wee1 degr conf
Cc1ccc(NC(=O)N(Cc2cccs2)Cc2cc3cc4c(cc3[nH]c2=O)OCO4)cc1	.	.	.	.	.	/
C=CCOc1c(CNC2CCCC2)cc(Cl)cc1OC	.	.	.	.	.	/
Cc1cccc(-n2nc(C(=O)c3ccco3)cc(-c3nc4ccccc4[nH]3)c2=N)c1	.	.	.	.	.	/
C=CCNC(=S)N1CCN(S(=O)(=O)c2ccc(C)cc2)CC1	.	.	/	16.6	/	.
CCOC(=O)c1[nH]c(C)c(C(=O)Nc2ccc(C)c(Cl)c2)c1C	.	.	.	.	.	/
O=C(NNC(=O)c1ccccc1[N+](=O)[O-])Nc1ccc(Cl)cc1	.	.	.	.	.	/
O=C(C1=NN[C@@H]2C(=O)N(Cc3ccccc3)C(=O)[C@H]12)c1ccc(F)cc1	.	.	/	11.0	/	.
CCOC(=O)CC(=O)CSc1nc2ccccc2c(=O)n1-c1ccc(C(=O)N2CCOCC2)cc1	.	.	.	.	.	/
Cc1ccc2c(c1)CCCN2C(=O)c1cc2ccccc2oc1=O	/	.	.	.	.	/
Cc1ccc(NC(=O)Cn2nnc(-c3ccccc3NC(=O)c3cccs3)n2)cc1	58	.	21	14	+	.
